Reference: ChEMBL document CHEMBL1143913, “Pyrimidinone-peptoid hybrid molecules with distinct effects on molecular chaperone function and cell proliferation” (Bioorg Med Chem, 2008)

Key:
SK-BR-3 = test: Antiproliferative activity against human SK-BR3 cells after 96 hrs by MTS assay; assay type: functional; conditions: SK-BR-3, 96 h
How it was run: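 Cells were kept in exponential growth in DMEM with 10% FBS, 1% penicillin and 1% glutamine, seeded at 4,000 per well and grown 48 h, with a time-zero plate counted. They were then exposed for 72 h to DMSO (1 v/v) or a concentration range in quadruplicate. Cell number was read by MTS/N-methylphenazine methylsulfate absorbance at 490 minus 630 nm. GI50 is relative to DMSO over the 72 h or 96 h period, and values above 50 µM are given as >50.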

Saccharomyces cerevisiae [1] = test: Inhibition of yeast Hsp70 ATPase assessed as ATP hydrolysis relative to control
How it was run: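 Purified yeast Hsp70 (Ssa1p) was pre-bound to ATP and run as a single-turnover assay, so that only the hydrolysis step is measured. Compound (300 µM) or DMSO was added at 0 s, and that time was set to zero. Results from multiple experiments were averaged, kinetics were fitted, and the value is the fold change in hydrolysis versus DMSO.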

Saccharomyces cerevisiae [2] = test: Inhibition of SV40 T antigen-stimulated Hsp70 ATPase in yeast assessed as ATP hydrolysis relative to control
How it was run: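 Yeast Ssa1p was pre-bound to ATP and run as a single-turnover assay with purified SV40 TAg (0.4 µM). Compound (300 µM) or DMSO was added at 60 s, and that time was set to zero. Runs were averaged over multiple experiments, kinetics were fitted, and the value is the fold change in TAg-stimulated ATP hydrolysis versus DMSO.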

CC1=C(C(=O)OCc2ccccc2)C(c2ccc3ccccc3c2)NC(=O)N1CCCCCC(=O)O (stereo not given)
GI50 (SK-BR-3): > 50 µM
Fold change (Saccharomyces cerevisiae [1]): -1.1
Fold change (Saccharomyces cerevisiae [2]): -1.4

CCCCNC(=O)C(c1ccc(OCC(=O)OC)c(C(=O)OC)c1)N(CCc1ccccc1)C(=O)CCCCCN1C(=O)NC(c2ccc(-c3ccccc3)cc2)C(C(=O)OCc2ccccc2)=C1C (stereo not given)
GI50 (SK-BR-3): 32 µM
Fold change (Saccharomyces cerevisiae [1]): 12.3
Fold change (Saccharomyces cerevisiae [2]): 1.3

CCCCCCN(C(=O)CCCCCN1C(=O)NC(c2ccc(-c3ccccc3)cc2)C(C(=O)OCc2ccccc2)=C1C)C(C(=O)NCCCC)c1ccc(O)c(C(=O)OC)c1 (stereo not given)
GI50 (SK-BR-3): > 50 µM
Fold change (Saccharomyces cerevisiae [1]): 19.1
Fold change (Saccharomyces cerevisiae [2]): 2.1

COC(=O)CCCCCN1C(=O)NC(c2ccccc2)C(C(=O)OCc2ccccc2)=C1C (stereo not given)
GI50 (SK-BR-3): > 50 µM
Fold change (Saccharomyces cerevisiae [1]): 2.3
Fold change (Saccharomyces cerevisiae [2]): -1.7

CC1=C(C(=O)OCc2ccccc2)C(c2ccccc2)NC(=O)N1CCCCCC(=O)O (stereo not given)
GI50 (SK-BR-3): > 50 µM
Fold change (Saccharomyces cerevisiae [1]): 1.5
Fold change (Saccharomyces cerevisiae [2]): -1.1

CC1=C(C(=O)OCc2ccccc2)C(c2ccc(C(C)(C)C)cc2)NC(=O)N1CCCCCC(=O)O (stereo not given)
GI50 (SK-BR-3): > 50 µM
Fold change (Saccharomyces cerevisiae [1]): 1
Fold change (Saccharomyces cerevisiae [2]): -3.5

CCCCCCN(C(=O)CCCCCN1C(=O)NC(c2ccc(-c3ccccc3)cc2)C(C(=O)OCc2ccccc2)=C1C)C(C(=O)NCCCC)c1ccccc1 (stereo not given)
GI50 (SK-BR-3): > 50 µM
Fold change (Saccharomyces cerevisiae [1]): 3.2
Fold change (Saccharomyces cerevisiae [2]): 1.1

CCCCNC(=O)C(c1ccc(OCC(=O)OC)c(C(=O)OC)c1)N(CCC1=CCCCC1)C(=O)CCCCCN1C(=O)NC(c2ccc(-c3ccccc3)cc2)C(C(=O)OCc2ccccc2)=C1C (stereo not given)
GI50 (SK-BR-3): 39 µM
Fold change (Saccharomyces cerevisiae [1]): 6.1
Fold change (Saccharomyces cerevisiae [2]): -1.2

CC1=C(C(=O)OCc2ccccc2)C(c2ccc([N+](=O)[O-])cc2)NC(=O)N1CCCCCC(=O)O (stereo not given)
GI50 (SK-BR-3): > 50 µM
Fold change (Saccharomyces cerevisiae [1]): 1.2
Fold change (Saccharomyces cerevisiae [2]): 1.1

CC1=C(C(=O)OCc2ccccc2)C(c2cccc([N+](=O)[O-])c2)NC(=O)N1CCCCCC(=O)O (stereo not given)
GI50 (SK-BR-3): > 50 µM
Fold change (Saccharomyces cerevisiae [1]): -1.1
Fold change (Saccharomyces cerevisiae [2]): 1.1

CCCCCCN(C(=O)CCCCCN1C(=O)NC(c2ccc(C(F)(F)F)cc2)C(C(=O)OCc2ccccc2)=C1C)C(C(=O)NCCCC)c1ccc(OCC(=O)OC)c(C(=O)OC)c1 (stereo not given)
GI50 (SK-BR-3): > 50 µM
Fold change (Saccharomyces cerevisiae [1]): 1
Fold change (Saccharomyces cerevisiae [2]): -4.8

COC(=O)CCCCCN1C(=O)NC(c2ccc(-c3ccccc3)cc2)C(C(=O)OCc2ccccc2)=C1C (stereo not given)
GI50 (SK-BR-3): > 50 µM
Fold change (Saccharomyces cerevisiae [1]): 2.6
Fold change (Saccharomyces cerevisiae [2]): -1.2

CCCCNC(=O)C(c1ccc(OCC(=O)OC)c(C(=O)OC)c1)N(CCc1ccccn1)C(=O)CCCCCN1C(=O)NC(c2ccc(-c3ccccc3)cc2)C(C(=O)OCc2ccccc2)=C1C (stereo not given)
GI50 (SK-BR-3): 7.5 µM
Fold change (Saccharomyces cerevisiae [1]): -1.1
Fold change (Saccharomyces cerevisiae [2]): -1.1

CCCCCCN(C(=O)CCCCCN1C(=O)NC(c2cccc([N+](=O)[O-])c2)C(C(=O)OCc2ccccc2)=C1C)C(C(=O)NCCCC)c1ccc(OCC(=O)OC)c(C(=O)OC)c1 (stereo not given)
GI50 (SK-BR-3): 6 µM
Fold change (Saccharomyces cerevisiae [1]): 1.1
Fold change (Saccharomyces cerevisiae [2]): -1.5

CC1=C(C(=O)OCc2ccccc2)C(c2ccc(C(F)(F)F)cc2)NC(=O)N1CCCCCC(=O)O (stereo not given)
GI50 (SK-BR-3): > 50 µM
Fold change (Saccharomyces cerevisiae [1]): 1.2
Fold change (Saccharomyces cerevisiae [2]): 1.1

CC(=O)O[C@H]1C(=O)[C@@]2(C)[C@H]([C@H](OC(=O)c3ccccc3)[C@]3(O)C[C@H](OC(=O)[C@H](O)[C@@H](NC(=O)c4ccccc4)c4ccccc4)C(C)=C1C3(C)C)[C@]1(OC(C)=O)CO[C@@H]1C[C@@H]2O [PACLITAXEL]
GI50 (SK-BR-3): 6.1 µM

CC1=C(C(=O)OCc2ccccc2)C(c2ccc(-c3ccccc3)cc2)NC(=O)N1CCCCCC(=O)O (stereo not given)
GI50 (SK-BR-3): > 50 µM
Fold change (Saccharomyces cerevisiae [1]): 1.1
Fold change (Saccharomyces cerevisiae [2]): -3.5

CC1=C(C(=O)OCc2ccccc2)C(C2CCCCC2)NC(=O)N1CCCCCC(=O)O (stereo not given)
GI50 (SK-BR-3): > 50 µM
Fold change (Saccharomyces cerevisiae [1]): 1
Fold change (Saccharomyces cerevisiae [2]): 1.5

CCCCCCN(C(=O)CCCCCN1C(=O)NC(c2ccc3ccccc3c2)C(C(=O)OCc2ccccc2)=C1C)C(C(=O)NCCCC)c1ccc(OCC(=O)OC)c(C(=O)OC)c1 (stereo not given)
GI50 (SK-BR-3): 10 µM
Fold change (Saccharomyces cerevisiae [1]): 1
Fold change (Saccharomyces cerevisiae [2]): -1.1
